Compound activity from PubChem.
Only some compounds are listed: those with a hit (about 1.9% of all), similar ones and a draw of the others.
b-catenin transl – modulators of beta-catenin nuclear translocation; HeLa beta-catenin nuclear translocation, immunofluorescence imaging; nuclear translocation activity, % at 5 µM; 0.3% of 190,000 active;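 active means nuclear translocation activity above 50% at 5 µM, with a well cell count of 50 or more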;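 further: per-cell ratio of nuclear to cytoplasmic median beta-catenin stain intensity; plate controls were DMSO negative control for no effect and GSK-3 inhibitor IX positive control for full effect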
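Test system: human HeLa cell line; Doses: 5 µM primary, 0.02–20 µM confirmation; Incubation: 24 h compound exposure, 37°C; Detection: beta-catenin immunofluorescence imaging with DAPI; Read-out: beta-catenin nuclear/cytoplasmic ratio, % activation.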
MT stabilize HCS – microtubule stabilizers in HeLa cells. % tubulin-high responders, % at 10 µM. 0.83% of 200,000 active. AID 2205. HeLa tubulin immunostaining HCS, 24 h; share of cells brighter than vehicle mean+2SD;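 active means plate Z-score above 3 for both tubulin-high and condensed-nucleus cell shares, with cell loss under 80%, at 10 µM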;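 further: anti alpha tubulin signal scored within the nucleus-defined area of each cell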
HSV augment – increases HSV replication in cells. HSV replication augmentation in cells, fold increase. maximum fold increase. 0.005% of 220,000 active; in the data active means maximum fold increase above about 1.5; tested in PC3 cells
Autophagy mod – alters autophagy in cells. calls only at 10 µM (by protocol). 0.98% of 190,000 active. AID 463193. MEF GFP-LC3 puncta imaging; test concentration mostly 10 µM;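 active means percentage of spot-positive cells more than 3 SD above its plate mean, without a fluorescence outlier flag or 80% toxicity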;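 further: spot-positive cell cutoff set from DMSO-treated cells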
Furin inh – human furin inhibition | P09958 | purified furin, fluorogenic substrate cleavage | 0.061% of 220,000 active | inhibition, % at 20 µM or 30 µM; in the data active means inhibition above about 25%
Target sequence (P09958 108-714 limits assumed): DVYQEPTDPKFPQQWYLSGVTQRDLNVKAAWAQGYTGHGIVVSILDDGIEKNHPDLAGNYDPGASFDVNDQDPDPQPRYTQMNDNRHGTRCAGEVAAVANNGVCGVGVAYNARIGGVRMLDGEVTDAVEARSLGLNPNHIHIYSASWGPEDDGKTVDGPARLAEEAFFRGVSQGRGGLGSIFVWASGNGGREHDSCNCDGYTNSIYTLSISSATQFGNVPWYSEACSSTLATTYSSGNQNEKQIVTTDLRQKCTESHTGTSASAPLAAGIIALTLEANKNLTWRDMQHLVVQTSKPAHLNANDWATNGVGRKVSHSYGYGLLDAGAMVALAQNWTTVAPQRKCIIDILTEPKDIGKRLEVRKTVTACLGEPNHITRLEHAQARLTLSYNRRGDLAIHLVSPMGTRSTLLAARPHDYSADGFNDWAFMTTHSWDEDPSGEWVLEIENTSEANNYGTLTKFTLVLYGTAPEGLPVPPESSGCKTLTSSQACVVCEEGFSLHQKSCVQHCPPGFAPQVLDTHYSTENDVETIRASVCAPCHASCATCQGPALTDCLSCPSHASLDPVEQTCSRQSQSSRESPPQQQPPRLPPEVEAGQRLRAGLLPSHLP
Insulin prom up – MIN6 insulin promoter up-regulation | MIN6 insulin promoter-GFP reporter, high-content imaging; stronger effect = higher value | z-score at 5 µM | 0.3% of 190,000 active | AID 1625;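 active means z-score above 3 at 5 µM with at least 500 cells counted in the well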
* = called active by the depositor; i = inactive; ? = inconclusive; . = no result given; + = active, no number.

SMILES	b-catenin transl	MT stabilize HCS	HSV augment	Autophagy mod	Furin inh	Insulin prom up
CCn1c(=O)cc(SCC(=O)NCCCN2CCN(c3ccccc3F)CC2)c2ccccc21	3	4	i	+	11	-2.8
COc1ccc(-c2cc(-c3ccccc3)c(C#N)c(S(C)(=O)=O)n2)cc1	.	5	i	i	-12	.
O=C(c1ccccc1)N1CCN2C(=O)c3ccccc3C12c1ccc(Cl)cc1 (centres undefined)	1	2	i	+	-19	-1.1
COc1cc(CNCCO)cc(Br)c1OCc1ccccc1Cl	6	2	.	i	-18	-0.95
Cc1ccc(NS(=O)(=O)c2cccc(C(=O)NCCc3c[nH]c4ccccc34)c2)c(C)c1	3	5	i	i	-8	-0.57
C=CCN1C(=O)/C(=C/c2ccc(OCC(=O)O)cc2)S/C1=N/c1nccs1	-1	3	i	i	-3	0.45
CN(Cc1cccs1)C(=O)/C=C/c1ccccc1[N+](=O)[O-]	4	2	i	i	-7	0.29
Cc1c(CN(C)Cc2cn(C)nc2-c2ccccc2F)[nH]c2ccccc12	1	3	i	+	-14	-0.15
COC(=O)/C=c1/s/c(=C(\C#N)C(=O)NCc2ccco2)n(-c2ccc(C)cc2)c1=O	-2	2	i	+	-15	0.43
COc1ccc(-c2nc3ccccc3nc2-c2ccccc2)cc1	-1	4	i	i	-14	-0.81
COc1cccc(NC(=O)N2CCN(c3nnnn3-c3ccccc3)CC2)c1	-1	2	i	i	-19	3.1*
COc1ccc(N2CC(C(=O)N/N=C/c3ccc(C)cc3)CC2=O)cc1 (centres undefined)	54*	21	i	i	-13	0.1
Cn1cccc1Cc1nnc(SCC(=O)Nc2ccc(Cl)cc2)n1-c1ccc(F)cc1	-3	3	i	+	-13	0.84
CCOCCCn1c(C)nc2c(c1=O)c1nc3ccccc3nc1n2-c1ccc2c(c1)OCCO2	-1	.	i	.	-6	-0.3
Cc1nc2ccccc2n1CC(=O)OCC(=O)Nc1ccc2c(c1)OCCO2	-5	2	i	i	-22	-0.32
COc1cc(C)c(Cl)cc1S(=O)(=O)n1cnc(C)c1	.	2	i	i	-8	0.12
CCN(CC)c1ccc(/C=N/NC(=O)c2cnccn2)cc1	23	23*	i	i	-12	-0.11
CN(C)C(/C=C/Nc1ccc(O)cc1)=C(C#N)C#N	1	3	.	i	-36	-0.38
Cc1nn(-c2ccccc2)c2sc(C(=O)N(CC(=O)NC3CCCC3)Cc3ccco3)cc12	-2	40*	i	i	-9	-0.69
CCOc1nc(NC(=O)NC(=O)c2ccccc2)nc(-c2ccccc2)n1	-2	4	i	+	-15	-0.2
CCNc1nc(NCC)nc(SCCOc2ccc(C)cc2)n1	-4	5	i	i	-3	-0.56
CCOC(=O)C(Sc1cc(-c2ccccc2)nc2ncnn12)C(C)=O (centres undefined)	1	.	i	.	-2	0.09
O=C(CSc1nc(-c2ccco2)cc(C(F)(F)F)n1)NC1CCCC1	.	4	i	i	-23	0.14
CC(C)C(=O)N1CCN(c2ccc(NC(=O)c3ccc([N+](=O)[O-])o3)cc2)CC1	7	11	i	+	1	0.46
COc1ccc(CNCCc2ccc(Cl)cc2)cc1OCc1ccccc1	2	2	i	+	-14	.
SMILES	b-catenin transl	MT stabilize HCS	HSV augment	Autophagy mod	Furin inh	Insulin prom up
FC(F)(F)c1cc(-c2ccco2)nc(NCc2ccccc2)n1	1	3	i	i	-15	-0.69
O=C1NC(=O)/C(=C/c2cccc([N+](=O)[O-])c2)N1	2	.	i	.	-14	-0.29
CCOC(=O)C1CCCN(Cc2cn[nH]c2-c2ccc(F)cc2F)C1 (centres undefined)	-1	3	i	+	-17	-0.15
O=C(c1nn2c(C(F)(F)F)cc(-c3ccco3)nc2c1Br)N1CCCc2ccccc21	-1	63*	i	i	-4	0.15
CN1CC=C2C(C#N)=C(N)C(C#N)(C#N)[C@H](c3ccoc3)[C@H]2C1	.	2	?	+	-7	.
CCOc1cc(C(=O)Nc2cc(C)ccn2)cc(OCC)c1OCC	-5	4	i	i	-7	-1.5
COCCOC(=O)c1[nH]c2c(c1C)C(=O)CC(c1ccc(N(C)C)cc1)C2 (centres undefined)	-1	2	i	i	16	0.57
Cc1cc(-n2cc(Br)c(=O)[nH]c2=O)nc(-c2ccccc2)n1	1	.	i	.	-25	0.11
COc1ccc(C2Sc3nncn3N2Cc2ccc(C#N)cc2)cc1 (centres undefined)	-4	3	i	+	-28	0.7
N#CC1=C2SCC(O)(c3ccccc3)N2C(=O)CC1c1cccs1 (centres undefined)	176*	32*	i	i	-18	-0.77
CCOc1nc(NC(=O)NS(=O)(=O)Oc2ccccc2Cl)nc(-c2ccccc2)n1	-9	1	i	i	-14	.
O=C1CC2(CCCC2)Oc2ccc(F)cc21	.	.	i	.	.	.
COC(=O)Nc1ccc(S(=O)(=O)N2CCCc3cccc(O)c32)cc1	0	2	i	i	-28	0.54
COC(=O)c1ccc2c(=O)n(CC3CCCO3)c(SCC(=O)Nc3ccccc3OC)nc2c1 (centres undefined)	0	6	i	+	-16	-0.62
Cc1cccc(/C=N/NC(=O)c2cc3c(s2)-c2ccccc2CC3)c1	0	34*	i	i	-28	0.38
COc1ccccc1N1CCN(c2cc(=O)n(Cc3ccc(F)cc3)c(=O)[nH]2)CC1	1	22*	i	.	-14	0.38
COCCn1c(C(=O)N2CCCC2)cc2c1C[C@H]1CN(C(=O)c3ccccc3)[C@@](Cc3ccc(F)cc3)(C(=O)OC)[C@@H]21	.	2	i	i	-16	-0.7
CCN(CC)c1ccc(/C=N/N=C(c2ccccc2)c2ccccc2)c(O)c1	5	2	i	+	5	2.3
CN(c1ccccc1C(=O)O)S(C)(=O)=O	-4	4	i	i	-9	-0.25
Cc1c(Br)cc(C(=O)OC2CCN(C)CC2)c(C)c1C	2	3	i	+	-6	-1.5
CCOc1ccccc1N1CC(C(=O)Nc2ccc3c(c2)OCCO3)CC1=O (centres undefined)	0	6	i	+	-5	0.47
CCOc1cc(CNc2ccc(S(N)(=O)=O)cc2)cc(Cl)c1OC	-2	4	i	i	-22	0.3
